For one assay, the system named is VEGFR-2. The settings on record: read-out: IC50 VEGFR-2; reference medicine pazopanib; cited from earlier work.
Assay [1] deals with VEGF-induced proliferation. To be noted: read-out: IC50 VEGF-induced proliferation; cited from earlier work.
Assay [2] relates to breast cancer (MCF-7) cell line. The assay is described as follows: MTT cytotoxicity, MCF-7. It is filed as cell-based. To be noted: Homo sapiens, MCF7, 24 h, read-out: IC50 MCF-7. In short, it runs like this:
(§1)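 Cells were grown in medium with 10% FBS, penicillin/streptomycin, 37°C, 5% CO2, then seeded at 1.0×10^4 cells/well and held 48 h. Test compound was added at 1.56, 3.125, 6.25, 12.5, 25, 50 and 100, for 24 h. MTT (5 mg/mL stock) was added for 4 h, formazan dissolved in DMSO and A570 read. Viability was taken relative to untreated wells. IC50 came from a Boltzmann sigmoidal fit, in triplicate, mean ± SD.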

The test system of assay [3] is prostate cancer PC3 cell line. The settings on record: read-out: IC50 PC3 cell line; cited from earlier work.
Assay [4] deals with colorectal (HCT116) carcinoma cell line. The assay is described as follows: MTT cytotoxicity, HCT-116. Format: cell-based. To be noted: Homo sapiens, HCT-116, 24 h, read-out: IC50 HCT-116.
Assay [5] concerns hepatocellular (HePG2) carcinoma cell line. The assay is described as follows: MTT cytotoxicity, HePG-2. The settings on record: Homo sapiens, HepG2, 24 h, read-out: IC50 HePG-2. Format: cell-based.
Assay [6] concerns human cervical (Hela) carcinoma cell line. The assay is described as follows: MTT cytotoxicity, Hela. It is filed as cell-based. To be noted: 24 h, read-out: IC50 Hela. In short, it runs like this:
as §1

Assay [7] deals with WI-38 normal fibroblast cells. The assay is described as follows: MTT cytotoxicity towards normal human cells WI-38. Format: cell-based. To be noted: WI-38, 24 h, read-out: IC50 WI-38.
Another assay deals with VEGFR-2 enzyme (Homo sapiens, UniProt P35968). The assay can be described thus: VEGFR-2 kinase inhibitory assay. Format: biochemical.
Sequence of VEGFR-2 enzyme (P35968 20-1356): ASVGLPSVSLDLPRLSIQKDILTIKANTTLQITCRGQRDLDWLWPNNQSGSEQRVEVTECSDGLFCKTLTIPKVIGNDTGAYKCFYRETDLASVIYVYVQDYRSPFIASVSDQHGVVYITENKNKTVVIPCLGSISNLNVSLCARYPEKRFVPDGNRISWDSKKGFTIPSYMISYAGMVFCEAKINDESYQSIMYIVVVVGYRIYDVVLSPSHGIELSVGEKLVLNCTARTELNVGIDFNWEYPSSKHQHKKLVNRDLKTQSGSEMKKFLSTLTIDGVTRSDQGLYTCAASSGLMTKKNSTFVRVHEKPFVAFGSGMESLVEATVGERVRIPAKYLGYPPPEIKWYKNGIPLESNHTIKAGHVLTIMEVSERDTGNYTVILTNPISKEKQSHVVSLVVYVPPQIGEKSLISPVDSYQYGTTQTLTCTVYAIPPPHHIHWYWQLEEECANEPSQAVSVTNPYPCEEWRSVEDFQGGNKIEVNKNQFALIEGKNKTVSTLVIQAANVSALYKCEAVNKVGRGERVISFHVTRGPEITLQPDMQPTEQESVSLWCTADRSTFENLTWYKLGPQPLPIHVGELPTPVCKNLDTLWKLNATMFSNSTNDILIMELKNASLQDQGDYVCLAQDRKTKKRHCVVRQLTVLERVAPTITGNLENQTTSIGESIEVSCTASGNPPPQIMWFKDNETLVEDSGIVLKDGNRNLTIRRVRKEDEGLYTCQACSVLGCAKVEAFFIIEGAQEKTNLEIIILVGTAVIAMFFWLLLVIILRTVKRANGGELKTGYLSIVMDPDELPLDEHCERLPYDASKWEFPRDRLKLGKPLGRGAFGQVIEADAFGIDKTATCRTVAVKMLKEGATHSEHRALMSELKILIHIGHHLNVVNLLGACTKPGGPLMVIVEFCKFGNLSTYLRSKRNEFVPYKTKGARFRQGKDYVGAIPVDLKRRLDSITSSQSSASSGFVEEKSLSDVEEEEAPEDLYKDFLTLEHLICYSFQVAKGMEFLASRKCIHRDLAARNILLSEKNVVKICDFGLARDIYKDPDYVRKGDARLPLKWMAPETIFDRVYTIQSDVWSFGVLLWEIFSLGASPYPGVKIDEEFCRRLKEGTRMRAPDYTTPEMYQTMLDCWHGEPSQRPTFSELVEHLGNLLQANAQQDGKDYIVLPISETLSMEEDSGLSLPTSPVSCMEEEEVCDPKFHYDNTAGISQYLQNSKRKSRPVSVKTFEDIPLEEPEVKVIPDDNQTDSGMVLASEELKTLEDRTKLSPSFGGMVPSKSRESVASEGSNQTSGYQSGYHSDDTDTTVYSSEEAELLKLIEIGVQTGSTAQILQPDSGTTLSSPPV
For assay [8], the system named is MCF-7 cells. The assay is described as follows: Cell cycle analysis by PI staining and flow cytometry. Format: cell-based, human. The settings on record: MCF-7, 24 h at IC50 of the compound. In general terms: A flow cytometer gives signals particle by particle.
Assay [9] has as its system MCF-7 cells. The assay can be described thus: Annexin V-FITC/PI apoptosis assay. It is filed as cell-based, human. The settings on record: MCF-7, 24 hours of incubation. In short, it runs like this: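 MCF-7 cells were treated with test compound for 24 h, with DMSO as control. 1–5×10^5 cells were pelleted by centrifugation and resuspended in binding buffer. They were stained with Annexin V-FITC and PI for 5 min at room temperature in the dark, then analysed by flow cytometry. Quadrants: Q1 necrotic, Q2 late apoptotic, Q3 live, Q4 early apoptotic.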

Assay [10] deals with HCT-116, HePG-2, HeLa and MCF-7 cells. The assay is described as follows: MTT cytotoxicity summarised over the 4 cancer cell lines. It is filed as cell-based. The settings on record: Homo sapiens, read-out: IC50 range of one compound over the cancer cell lines. In short, it runs like this: as §1

SMILES strings stand for the structures. Some results are limits rather than exact numbers.

Consider `Cc1ccc(Nc2nccc(N(C)c3ccc4c(C)n(C)nc4c3)n2)cc1S(N)(=O)=O` [pazopanib], for which the IC50 with VEGFR-2 was […].
For `COc1cc2c(Oc3ccc4[nH]c(C)cc4c3F)ncnc2cc1OCCCN1CCCC1` [Cediranib], the IC50 in assay [1] is under 1 nM.
Regarding `CNC(=O)c1cc(Oc2ccc(NC(=O)Nc3ccc(Cl)c(C(F)(F)F)c3)cc2)ccn1` [SOR, Sorafenib, reference compound], the IC50 in [2] was 4.17 ± 0.2 µM; in assay [3], 17.3 µM.
Consider `O=C(NCCSc1nc2cc(Cl)ccc2c(=O)n1-c1ccccc1)NCc1ccc(Cl)cc1` [Compound 5p, 1-(2-((7-Chloro-4-Oxo-3-Phenyl-3,4-Dihydroquinazolin-2-Yl)thio)ethyl)-3-(4-Chlorobenzyl)urea], for which the IC50 in [4] amounted to 8.32 ± 0.7 µM; in assay [5] it was 9.72 ± 0.7 µM; in [6], 14.3 ± 1.2 µM; in assay [2] it was 7.99 ± 0.5 µM; in assay [7], 56.9 ± 3.3 µM; on VEGFR-2 enzyme it was 117 nM. In assay [10], the IC50 is 7.99 to 14.3 µM. Further, the inhibition at 0.01 µM at VEGFR-2 enzyme (read-out: % Inhibition 0.01 μM, VEGFR-2 enzyme, 0.01 μM) worked out at 31.4%. Moreover, the inhibition at 0.1 µM on VEGFR-2 enzyme (read-out: % Inhibition 0.1 μM, VEGFR-2 enzyme, 0.1 μM) is 44.4%. The inhibition at 1 µM on VEGFR-2 enzyme (read-out: % Inhibition 1 μM, VEGFR-2 enzyme, 1 μM) turned out to be 70.5%. The inhibition at 10 µM on VEGFR-2 enzyme (read-out: % Inhibition 10 μM, VEGFR-2 enzyme, 10 μM) was 88.3%. Further, on VEGFR-2 enzyme (read-out: % Inhibition 100 μM, VEGFR-2 enzyme, 100 μM), the inhibition at 100 µM stood at 93.5%. In addition, the “Cell Cycle Distribution (%) G2-M” value in the assay with MCF-7 cells [8] (DMSO control 16.75) was 7.82%. In addition, the “Cell Cycle Distribution (%) S” value with MCF-7 cells [8] (DMSO control 29.16) is 35.02%. The “Cell Cycle Distribution (%) G0-G1” value in the assay on MCF-7 cells [8] (DMSO control 54.09) stood at 57.16%. Also, in the assay on MCF-7 cells [9], the “necrosis (Q1)” value turned out to be 4.23%. Also, the “late apoptosis (Q2)” value with MCF-7 cells [9] (control 0.27%) is 12.51%. For the same molecule, the “early apoptosis (Q4)” value in the assay on MCF-7 cells [9] (control 0.61%) is on record as 26.11%. The total apoptosis in the assay with MCF-7 cells [9] (control 2.29%) came out at 42.85%.

In general, inhibition refers to the share of the control response that was lost under treatment.

Source of the values: paper PMC11568772 (Drug Design, Development and Therapy, 2024).
